In ChEMBL document CHEMBL1148211, “Cytotoxic lissoclimide-type diterpenes from the molluscs Pleurobranchusalbiguttatus and Pleurobranchus forskalii” (J Nat Prod, 2004):

Experiments:
[1] = Cytotoxicity against human NCI60 cells; type: functional; conditions: for TGI: read-out: pTGI (converted)
L1210 [2] = test: Cytotoxicity against mouse L1210 cells at 1.5 ug/mL by Valeriote soft agar disk diffusion method; type: functional
Procedure, shortened: (§1)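 Corbett–Valeriote soft agar disk diffusion assay, with doses given per disk. Zones of inhibition around sample disks were compared between solid tumor cells (Colon38, ColonH116, LungH125) and either leukemia cells (L1210 or CEM) or normal CFU-GM cells. Zone sizes were used to score differential (solid tumor-selective) cytotoxicity.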

MC-38 [3] = test: Cytotoxicity against […] cells at 1.5 ug/mL by Valeriote soft agar disk diffusion method; type: functional; procedure, shortened: as §1
[4] = Cytotoxicity against human H116 cells at 1.5 ug/mL by Valeriote soft agar disk diffusion method
[5] = Cytotoxicity against human H116 cells at 1.5 ug/mL by Valeriote soft agar disk diffusion method; type: functional; procedure, shortened: as §1
MC-38 [6] = test: Cytotoxicity against […] cells at 1.8 ug/mL by Valeriote soft agar disk diffusion method; type: functional; procedure, shortened: as §1
CCRF-CEM [7] = test: Cytotoxicity against human CEM cells at 1.5 ug/mL by Valeriote soft agar disk diffusion method
[8] = Cytotoxicity against human H125 cells at 1.5 ug/mL by Valeriote soft agar disk diffusion method; type: functional; procedure, shortened: as §1
[9] = Cytotoxicity against human H125 cells at 1.5 ug/mL by Valeriote soft agar disk diffusion method
CCRF-CEM [10] = test: Cytotoxicity against human CEM cells at 1.5 ug/mL by Valeriote soft agar disk diffusion method; type: functional; procedure, shortened: as §1
L1210 [11] = test: Cytotoxicity against mouse L1210 cells at 1.5 ug/mL by Valeriote soft agar disk diffusion method
MC-38 [12] = test: Cytotoxicity against […] cells at 63 ug/disk by Valeriote soft agar disk diffusion method; type: functional
Procedure, shortened: (§2)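 Corbett–Valeriote soft agar disk diffusion assay. Sample is loaded onto a disk at the stated µg/disk and placed on soft agar cultures of the cells. The read-out is the size of the zone of inhibition around the disk. Zones for the solid tumour line (Colon38) are compared with those for leukaemia cells (L1210) or normal CFU-GM cells to judge differential cytotoxicity.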

L1210 [13] = test: Cytotoxicity against mouse L1210 cells at 63 ug/disk by Valeriote soft agar disk diffusion method; type: functional; procedure, shortened: as §2
[14] = Cytotoxicity against human CFU-GM cells at 63 ug/disk by Valeriote soft agar disk diffusion method; type: cell-based; procedure, shortened: as §2
L1210 [15] = test: Cytotoxicity against mouse L1210 cells at 113 ug/disk by Valeriote soft agar disk diffusion method; type: functional; procedure, shortened: as §2
[16] = Cytotoxicity against human CFU-GM cells at 113 ug/disk by Valeriote soft agar disk diffusion method; type: cell-based; procedure, shortened: as §2
MC-38 [17] = test: Cytotoxicity against […] cells at 113 ug/disk by Valeriote soft agar disk diffusion method; type: functional; procedure, shortened: as §2
MC-38 [18] = test: Cytotoxicity against […] cells at 1.5 ug/mL by Valeriote soft agar disk diffusion method

Structure (SMILES)	GI50 [1] [nM]	LC50 [1] [nM]	TGI [1] [nM]	Activity (L1210 [2]) [Zone units]	Activity (MC-38 [3]) [Zone units]	Activity [4] [Zone units]	Activity [5] [Zone units]	Activity (MC-38 [6]) [Zone units]	Activity (CCRF-CEM [7]) [Zone units]	Activity [8] [Zone units]	Activity [9] [Zone units]	Activity (CCRF-CEM [10]) [Zone units]	Activity (L1210 [11]) [Zone units]	Activity (MC-38 [12]) [Zone units]	Activity (L1210 [13]) [Zone units]	Activity [14] [Zone units]	Activity (L1210 [15]) [Zone units]	Activity [16] [Zone units]	Activity (MC-38 [17]) [Zone units]	Activity (MC-38 [18]) [Zone units]
CC1=CC(=O)[C@H]2C(C)(C)[C@@H](Cl)[C@H](Cl)C[C@]2(C)[C@H]1C[C@H](O)[C@H]1CC(=O)NC1=O [HATERUMAIMIDE D]	977	44700	12300	–	–	–	–	–	–	–	–	–	–	–	–	–	–	–	–	–
C=C1[C@@H](O)C[C@H]2C(C)(C)[C@@H](Cl)[C@H](Cl)C[C@]2(C)[C@H]1C[C@H](O)[C@H]1CC(=O)NC1=O [DICHLOROLISSOCLIMIDE]	5.5	20000	123	550	550	550	550	550	550	550	550	550	550	–	–	–	–	–	–	–
C=C1[C@@H](O)C[C@H]2C(C)(C)[C@@H](O)[C@H](Cl)C[C@]2(C)[C@H]1C[C@H](O)[C@H]1CC(=O)NC1=O	–	–	–	–	–	–	–	–	–	–	–	–	–	400	500	100	–	–	–	–
C=C1CC(=O)[C@H]2C(C)(C)[C@@H](Cl)[C@H](Cl)C[C@]2(C)[C@H]1C[C@H](O)[C@H]1CC(=O)NC1=O	–	–	–	–	–	–	–	–	–	–	–	–	–	–	–	–	250	350	650	–
C=C1[C@@H](O)C[C@H]2C(C)(C)C[C@H](Cl)C[C@]2(C)[C@H]1C[C@H](O)[C@H]1CC(=O)NC1=O [CHLOROLISSOCLIMIDE]	5.75	16600	129	550	550	550	550	–	550	550	550	550	550	–	–	–	–	–	–	550
